Assay results reported in ChEMBL document CHEMBL3351845, “Synthesis and in vitro stability of amino acid prodrugs of 6-β-naltrexol for microneedle-enhanced transdermal delivery” (Bioorg Med Chem Lett, 2014).

Experiments:
[1] = Stability in pH 5.0 0.3 M acetate buffer assessed as time duration in which 90% produg stability at 1 mg by HPLC method; format: physicochemical; settings: in vitro
How it was run: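 Roughly 1 mg prodrug was added to 10 mL of 0.3 M acetate buffer, pH 5.0, thermostated at 32 °C, then vortexed 1 min and filtered through 0.45 μm nylon. Degradation was followed over time by C-8 reversed-phase HPLC with UV at 215 or 278 nm, mobile phase 70:30 ACN:aqueous TFA/octane sulfonate, pH 3.0. t90 is the time to 10% loss; runs in duplicate.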

Plasma = assay: Half life in 50% human plasma in presence of 50% PBS buffer assessed prodrug hydrolysis by HPLC method; format: ADME, cell-free
How it was run: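 Each prodrug was made up as a DMSO stock, and 40.0 μL was added to 760.0 μL of 50% human plasma in 50% PBS (pH 7.4), pre-warmed to 37 °C. Aliquots taken at set times got salicylamide internal standard, were vortexed, centrifuged, dried under N2, and taken up in methanol/0.04% HFBA. Analysis used gradient HPLC on a phenyl column against an eight-point calibration. Kapp came from log(AUC prodrug/AUC IS) versus time; n=3, mean ± SD.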

[2] = Half life in pH 7.4 25 mM HEPES buffered Hank's balanced salt solution at assessed as prodrug hydrolysis 1 mg by HPLC method; format: physicochemical; settings: buffer
How it was run: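 About 1 mg prodrug went into 10 mL of 25 mM HEPES-buffered Hanks' balanced salt solution, pH 7.4, held at 37 °C. The mixture was vortexed 1 min and filtered through 0.45 μm nylon. Samples were run by reversed-phase C-8 HPLC with UV at 215 or 278 nm, mobile phase 70:30 ACN:aqueous 0.1% TFA/0.065% octane sulfonate, pH 3.0. Half-life was read from pseudo-first-order hydrolysis; duplicate runs.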

[3] = Solubility in pH 7.4 25 mM HEPES buffered Hank's balanced salt solution by HPLC method; format: physicochemical; settings: buffer

Row | SMILES | Time [1] | t1/2 (Plasma) | t1/2 [2] | solubility [3]
1 | C[C@H](N)C(=O)O[C@@H]1CC[C@@]2(O)[C@H]3Cc4ccc(O)c5c4[C@@]2(CCN3CC2CC2)[C@H]1O5 | 0.412 days | – | – | –
2 | CC(C)[C@H](N)C(=O)O[C@@H]1CC[C@@]2(O)[C@H]3Cc4ccc(O)c5c4[C@@]2(CCN3CC2CC2)[C@H]1O5 | 5.2 days | 0.76 days | 0.48 days | –
3 | CC(C)C[C@H](N)C(=O)O[C@@H]1CC[C@@]2(O)[C@H]3Cc4ccc(O)c5c4[C@@]2(CCN3CC2CC2)[C@H]1O5 | 0.9 days | – | – | –
4 | CCC(C)[C@H](N)C(=O)O[C@@H]1CC[C@@]2(O)[C@H]3Cc4ccc(O)c5c4[C@@]2(CCN3CC2CC2)[C@H]1O5 (some centres not stated) | 14 days | 1.3 days | 0.9 days | Insoluble
5 | NCCC(=O)O[C@@H]1CC[C@@]2(O)[C@H]3Cc4ccc(O)c5c4[C@@]2(CCN3CC2CC2)[C@H]1O5 | 5.6 days | – | 0.5 days | –
6 | O=C(O[C@@H]1CC[C@@]2(O)[C@H]3Cc4ccc(O)c5c4[C@@]2(CCN3CC2CC2)[C@H]1O5)[C@@H]1CCCN1 | 0.217 days | – | – | –
